# Measured values gathered from unrelated publications.
# CYP2C8: Cytochrome P450 2C8 (CYP2C8, Homo sapiens, UniProt P10632)
# CYP2C9: Cytochrome P450 2C9 (CYP2C9, Homo sapiens, UniProt P11712)
SMILES,target or system,test,system,setting,endpoint,result
CSc1ccccc1C(=O)NCCn1cc(C(=O)NCc2cccc(C)n2)c(=O)c2cc3c(cc21)OC(F)(F)O3,CYP2C8,"enzyme activity, inhibitor","human, liver microsomes","20 min, without NADPH, with preincubation",IC50,> 100 µM
CN(C)C(=O)c1cc2cnc(Nc3ccc(-c4ccc5c(=O)cc(N6CCOCC6)oc5c4)cc3)nc2n1C1CCCC1.Cl,,,"BALB/c mouse, plasma","oral, 20 mg/kg",AUC,7810 ng·h/mL
NCc1ccc(-c2nn(Cc3ccncc3)c3ccccc23)o1,,,"male CD-1 mouse, plasma","oral, 10 mg/kg",bioavailability,15%
N#Cc1ccc(C[C@@H](Nc2c(Nc3ccc(F)cc3)c(=O)c2=O)C(=O)N2CCc3ccccc32)cc1,,metabolic stability,"rat, liver microsomes","10 µM, pH 7.4",half-life,15 min
CC(=O)O[C@H]1[C@H](O[C@H]2CC[C@]34C[C@]35CC[C@]3(C)[C@@H]([C@@]6(C)CC[C@@H](C(C)(C)O)O6)[C@@H](O)C[C@@]3(C)[C@@H]5C[C@H](O[C@@H]3O[C@H](CO)[C@@H](O)[C@H](O)[C@H]3O)[C@H]4C2(C)C)OC[C@@H](OC(C)=O)[C@@H]1O,CYP2C9,"enzyme activity, inhibitor","human, liver microsomes",,IC50,116 µM
OCc1ccc(-c2nn(Cc3ccccc3)c3ccccc23)o1,,metabolic stability,"rat, liver microsomes","1 µM, pH 7.4",half-life,6 min
CC(C)(O)[C@@H]1CC[C@](C)([C@H]2[C@@H](O)C[C@@]3(C)[C@@H]4C[C@H](O[C@@H]5O[C@H](CO)[C@@H](O)[C@H](O)[C@H]5O)[C@H]5C(C)(C)[C@@H](O[C@@H]6OC[C@@H](O)[C@H](O)[C@H]6O)CC[C@@]56C[C@@]46CC[C@]23C)O1,CYP2C9,"enzyme activity, inhibitor","human, liver microsomes",,IC50,> 200 µM
C=C(F)C(=O)N1CCN(c2nc(OC[C@@H]3CCCN3C)nc3c2CCN(c2cccc4cccc(Cl)c24)C3)C[C@@H]1CC#N,,"chemical stability, HPLC",glutathione solution,"5 µM, pH 7.4",half-life,520 min
Cc1cccc(-c2nnc(N[C@@H](Cc3ccc(C#N)cc3)C(=O)N3CCc4ccccc43)o2)c1,,metabolic stability,"rat, liver microsomes","10 µM, pH 7.4",half-life,18 min
COc1cc(Cn2nc(-c3ccc(CO)o3)c3ccccc32)ccn1,,metabolic stability,"rat, liver microsomes","1 µM, pH 7.4",half-life,7 min
CSc1ccccc1C(=O)NCCn1cc(C(=O)NCc2cccc(C)n2)c(=O)c2cc3c(cc21)OCO3,CYP2C8,"enzyme activity, inhibitor","human, liver microsomes","20 min, without NADPH, with preincubation",IC50,> 100 µM
Cc1ccc(OCC(=O)N[C@@H](Cc2c[nH]c3ccccc23)C(=O)OC(C)C)cc1,,chemical stability,simulated intestinal fluid,,half-life,> 300 min
